Reference: ChEMBL document CHEMBL4002602, “Design, Synthesis of Novel, Potent, Selective, Orally Bioavailable Adenosine A2A Receptor Antagonists and Their Biological Evaluation” (J Med Chem, 2017)
Activity calls are given as the source filed them. The rule behind the calls is not given here.

Assays:
[1] = Tmax in Wistar rat at 10 mg/kg administered via oral gavage by LC/MS/MS analysis; format: ADME, organism-based; settings: in vivo
Method in brief: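 Fasted male Wistar rats given 10 mg/kg PO as a suspension in 1% Tween 80, 0.5% w/v NaCMC. Serial plasma sampling (K2EDTA) at 0.25–24 h, acetonitrile precipitation, LC/MS/MS. Non-compartmental analysis per animal; bioavailability calculated against the 3 mg/kg IV group; mean of n=4.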

[2] = Protein binding in rat serum at 1 uM after 6 hrs by HT dialysis method; format: ADME, cell-free; settings: read-out: PB (converted)
Adenosine receptor A2b [3] = molecular target: T1, Adenosine receptor A2b (Homo sapiens, UniProt P29275); experiment: Displacement of [3H]-MRS-1754 from human adenosine A2B receptor expressed in HEK293 cell membranes measured after 90 mins
T1 sequence (P29275 whole entry): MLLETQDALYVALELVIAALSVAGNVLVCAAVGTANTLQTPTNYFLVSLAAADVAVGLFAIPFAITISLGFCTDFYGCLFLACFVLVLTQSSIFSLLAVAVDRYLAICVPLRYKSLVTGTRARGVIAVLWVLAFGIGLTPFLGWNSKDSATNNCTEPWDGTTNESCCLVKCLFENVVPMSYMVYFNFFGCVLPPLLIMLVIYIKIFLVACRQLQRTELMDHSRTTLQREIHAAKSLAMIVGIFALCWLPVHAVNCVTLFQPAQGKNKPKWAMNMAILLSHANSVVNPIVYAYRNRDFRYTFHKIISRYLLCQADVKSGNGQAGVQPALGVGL

Adenosine receptor A2b [4] = molecular target: T1, Adenosine receptor A2b; experiment: Antagonist activity at human adenosine A2B receptor expressed in HEK293 cell membranes assessed as decrease in NECA/forskolin-induced cAMP level pretreated for 15 mins followed by agonist addition for 15 mins and subsequent forskolin stimulation measured after 30 mins; format: functional, cell-based
[5] = Volume of distribution at steady state in Wistar rat at 3 mg/kg, iv by LC/MS/MS analysis; format: ADME, organism-based; settings: in vivo, read-out: Vdss
Method in brief: (§1)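 Male Wistar rats (230 ± 15 g), fasted overnight, given 3 mg/kg IV via tail vein as a solution (0.6 mg/mL, 5 mL/kg) in NMP-based vehicles with acetate buffer pH 4.2. Serial plasma sampling (K2EDTA) from 0.008 to 24 h. Acetonitrile precipitation, then LC/MS/MS. Non-compartmental analysis per animal; mean of n=4.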

Liver = experiment: Metabolic stability in rat liver microsomes assessed as metabolic rate at 1 uM preincubated for 5 mins followed by addition of NADPH measured after 3 to 30 mins by LC-MS/MS analysis; format: ADME, microsome
[6] = AUC (0 to t) in Wistar rat at 10 mg/kg administered via oral gavage by LC/MS/MS analysis; format: ADME, organism-based; settings: in vivo
Method in brief: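 Male Wistar rats (230 ± 15 g), fasted overnight with water available, given a single oral suspension in 1% Tween 80 and 0.5% NaCMC (1 mg/mL, 10 mL/kg). Serial blood sampling (n=3/time point) at 0.25–24 h into K2EDTA. Plasma proteins precipitated with acetonitrile, then LC/MS/MS. AUC0-t by non-compartmental analysis of individual animals.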

[7] = Clearance in Wistar rat at 3 mg/kg, iv by LC/MS/MS analysis; format: ADME, organism-based; settings: in vivo; method in brief: as §1
Cytochrome P450 3A = Cytochrome P450 3A (Homo sapiens, UniProt P08684+P20815+Q9HB55+P24462); experiment: Inhibition of CYP3A in human liver microsomes at 5 to 25 uM using testosterone as substrate preincubated for 5 mins with substrate followed by NADPH addition measured after 10 mins by LC-MS/MS analysis; format: ADME; settings: microsomes, 10 min, 25 µM
Cytochrome P450 2C19 = Cytochrome P450 2C19 (Homo sapiens, UniProt P33261); experiment: Inhibition of CYP2C19 in human liver microsomes at 5 to 25 uM using (S)mephenytoin as substrate preincubated for 5 mins with substrate followed by NADPH addition measured after 40 mins by LC-MS/MS analysis; format: ADME; settings: microsomes, 40 min, 25 µM
[8] = molecular target: T2, Adenosine receptor A2b (Homo sapiens) (UniProt P29275); experiment: Displacement of [3H]-MRS-1754 from human adenosine A2B receptor expressed in HEK293 cell membranes at 1 uM measured after 90 mins relative to control
T2 sequence (whole entry): T1 sequence (P29275 whole entry)

[9] = molecular target: T3, Adenosine receptor A1 (Homo sapiens) (UniProt P30542); experiment: Displacement of [3H]-DPCPX from human adenosine A1 receptor expressed in HEK293 cell membranes at 1 uM measured after 90 mins relative to control
T3 sequence (whole entry): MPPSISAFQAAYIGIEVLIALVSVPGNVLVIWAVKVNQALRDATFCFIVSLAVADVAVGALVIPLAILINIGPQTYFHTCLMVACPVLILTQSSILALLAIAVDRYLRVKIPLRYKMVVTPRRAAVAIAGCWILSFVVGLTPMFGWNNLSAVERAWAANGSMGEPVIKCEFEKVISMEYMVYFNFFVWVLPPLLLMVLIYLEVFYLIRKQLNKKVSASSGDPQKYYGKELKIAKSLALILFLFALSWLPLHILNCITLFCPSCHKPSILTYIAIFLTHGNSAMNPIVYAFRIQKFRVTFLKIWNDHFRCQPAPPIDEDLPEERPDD

Adenosine receptor A3 = molecular target: T4, Adenosine receptor A3 (Homo sapiens, UniProt P0DMS8); experiment: Displacement of [3H]-HEMADO from human adenosine A3 receptor expressed in HEK293 cell membranes measured after 90 mins
T4 sequence (P0DMS8 whole entry): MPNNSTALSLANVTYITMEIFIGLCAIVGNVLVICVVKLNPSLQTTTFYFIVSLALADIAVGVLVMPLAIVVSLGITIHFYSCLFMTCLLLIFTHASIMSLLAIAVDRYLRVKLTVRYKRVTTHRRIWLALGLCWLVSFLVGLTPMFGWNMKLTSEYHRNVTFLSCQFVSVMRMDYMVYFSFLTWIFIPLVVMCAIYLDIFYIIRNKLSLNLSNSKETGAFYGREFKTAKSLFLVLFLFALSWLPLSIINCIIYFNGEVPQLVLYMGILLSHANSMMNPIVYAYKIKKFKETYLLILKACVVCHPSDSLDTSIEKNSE

Cytochrome P450 2D6 = Cytochrome P450 2D6 (Homo sapiens, UniProt P10635); experiment: Inhibition of CYP2D6 in human liver microsomes at 5 to 25 uM using dextromethorphan as substrate preincubated for 5 mins with substrate followed by NADPH addition measured after 10 mins by LC-MS/MS analysis; format: ADME; settings: microsomes, 10 min, 25 µM
Cytochrome P450 2C9 = Cytochrome P450 2C9 (Homo sapiens, UniProt P11712); experiment: Inhibition of CYP2C9 in human liver microsomes at 5 to 25 uM using diclofenac as substrate preincubated for 5 mins with substrate followed by NADPH addition measured after 10 mins by LC-MS/MS analysis; format: ADME; settings: microsomes, 10 min, 25 µM
[10] = molecular target: T3, Adenosine receptor A1 (Homo sapiens); experiment: Antagonist activity at human adenosine A1 receptor expressed in HEK293 cell membranes assessed as decrease in CPA/forskolin-induced cAMP level at 10 uM pretreated for 15 mins followed by agonist addition for 15 mins and subsequent forskolin stimulation measured after 30 mins; format: functional, cell-based
Method in brief: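 Whole HEK-A1 cells were seeded overnight and then pretreated with 1 U/ml ADA for 90 min at 37 °C and 5% CO2. Compound was added for 15 min, then 1 nM CPA for 15 min, then forskolin for 30 min, at room temperature in incomplete DMEM with ADA and 20 μM rolipram. cAMP was read by HTRF (620/665 nm). Compounds ran at 12 concentrations in triplicate, with 10 or 30 μM as the top concentration.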

Chain of Cytochrome P450 2D6 (P10635 whole entry): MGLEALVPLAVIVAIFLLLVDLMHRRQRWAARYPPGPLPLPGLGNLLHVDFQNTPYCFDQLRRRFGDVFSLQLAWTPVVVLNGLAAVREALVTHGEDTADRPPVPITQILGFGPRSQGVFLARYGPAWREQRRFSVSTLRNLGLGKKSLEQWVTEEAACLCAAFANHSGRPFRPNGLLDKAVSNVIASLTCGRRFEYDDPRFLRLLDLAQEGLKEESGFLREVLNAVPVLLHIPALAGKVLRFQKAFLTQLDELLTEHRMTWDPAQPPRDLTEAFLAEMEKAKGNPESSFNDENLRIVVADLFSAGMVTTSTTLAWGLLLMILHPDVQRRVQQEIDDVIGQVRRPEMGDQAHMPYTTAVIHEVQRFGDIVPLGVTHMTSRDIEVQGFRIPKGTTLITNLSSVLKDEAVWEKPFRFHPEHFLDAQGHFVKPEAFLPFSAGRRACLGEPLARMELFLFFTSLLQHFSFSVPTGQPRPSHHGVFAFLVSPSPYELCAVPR
Chain of Cytochrome P450 2C19 (P33261 whole entry): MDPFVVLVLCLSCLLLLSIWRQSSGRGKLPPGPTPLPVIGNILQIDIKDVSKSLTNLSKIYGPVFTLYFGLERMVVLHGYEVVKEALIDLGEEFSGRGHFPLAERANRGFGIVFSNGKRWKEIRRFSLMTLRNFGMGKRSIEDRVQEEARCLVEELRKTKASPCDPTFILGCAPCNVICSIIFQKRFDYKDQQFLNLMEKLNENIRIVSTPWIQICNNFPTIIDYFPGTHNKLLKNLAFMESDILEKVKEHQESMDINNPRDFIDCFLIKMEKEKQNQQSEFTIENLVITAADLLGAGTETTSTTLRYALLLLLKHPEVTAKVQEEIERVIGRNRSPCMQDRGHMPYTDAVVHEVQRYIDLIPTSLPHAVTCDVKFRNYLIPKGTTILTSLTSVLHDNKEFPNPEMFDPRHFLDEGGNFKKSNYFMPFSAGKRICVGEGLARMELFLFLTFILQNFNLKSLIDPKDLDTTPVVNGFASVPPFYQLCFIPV
Chain of Cytochrome P450 2C9 (P11712 whole entry): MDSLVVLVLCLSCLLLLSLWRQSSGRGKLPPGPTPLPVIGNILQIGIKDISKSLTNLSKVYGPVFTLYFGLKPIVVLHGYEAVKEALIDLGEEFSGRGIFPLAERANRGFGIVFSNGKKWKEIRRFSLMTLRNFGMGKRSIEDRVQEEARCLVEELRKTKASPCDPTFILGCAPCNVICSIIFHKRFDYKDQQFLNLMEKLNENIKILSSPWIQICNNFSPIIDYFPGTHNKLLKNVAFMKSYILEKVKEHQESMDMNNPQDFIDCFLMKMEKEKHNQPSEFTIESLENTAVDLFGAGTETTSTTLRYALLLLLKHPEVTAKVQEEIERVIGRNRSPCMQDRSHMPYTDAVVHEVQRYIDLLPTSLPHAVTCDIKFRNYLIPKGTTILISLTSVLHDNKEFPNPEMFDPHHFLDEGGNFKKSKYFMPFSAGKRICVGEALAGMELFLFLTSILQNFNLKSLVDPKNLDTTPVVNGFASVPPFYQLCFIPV

SMILES | Tmax [1] | fraction unbound at 6 h, 1 µM [2] | Ki (Adenosine receptor A2b [3]) | Ki (Adenosine receptor A2b [4]) | Vd [5] | Drug metabolism (Liver) | AUC(0-t) [6] | clearance [7] | inhibition (INH) (Cytochrome P450 3A) | inhibition (INH) (Cytochrome P450 2C19) | inhibition [8] | inhibition [9] | Ki (Adenosine receptor A3) | inhibition (INH) (Cytochrome P450 2D6) | inhibition (INH) (Cytochrome P450 2C9) | Activity [10]
CCN(CC)C1CCC(C)(C(=O)Nc2nc3c(OC)ccc(N4CCOCC4)c3s2)CC1 (stereo not drawn) | 37.8 min | 0.24 | 500 nM | 650 nM | 6.1 L/kg | 0.01 nmol/min/mg | 5.5 µM·h | 37.2 mL/min/kg |  |  |  |  |  |  |  | 
COc1ccc(N2CCOCC2)c2sc(NC(=O)C(C)(C)Oc3ccc(F)c(F)c3)nc12 | 30 min |  | 5000 nM |  | 2.1 L/kg | 0.09 nmol/min/mg | 6.2 µM·h | 10.2 mL/min/kg | Not Active | Not Active | 34% | 38% | 500 nM | Not Active | Not Active | inactive

Continued by falling Ki (Adenosine receptor A2b [3]), values first:

Tmax [1] | fraction unbound at 6 h, 1 µM [2] | Ki (Adenosine receptor A2b [3]) | Ki (Adenosine receptor A2b [4]) | Vd [5] | Drug metabolism (Liver) | AUC(0-t) [6] | clearance [7] | inhibition (INH) (Cytochrome P450 3A) | inhibition (INH) (Cytochrome P450 2C19) | inhibition [8] | inhibition [9] | Ki (Adenosine receptor A3) | inhibition (INH) (Cytochrome P450 2D6) | inhibition (INH) (Cytochrome P450 2C9) | Activity [10] | SMILES
30 min |  | 10000 nM |  | 1.4 L/kg | 0.04 nmol/min/mg | 1.5 µM·h | 15 mL/min/kg | Not Active | Not Active | 0% | 16% | 5000 nM | Not Active | Not Active |  | COc1ccc(N2CCOCC2)c2sc(NC(=O)C(C)(C)Oc3ccc(F)cc3)nc12
165 min |  | 1400 nM | 2000 nM | 2.1 L/kg | < 0.04 nmol/min/mg | 12 µM·h | 6.6 mL/min/kg | Not Active | Not Active | 24% | 46% | 400 nM | Not Active | Not Active | inactive | COc1cnc(N2CCOCC2)c2sc(NC(=O)C(C)(C)Oc3ccc(F)cc3)nc12
30 min | 0.13 | 500 nM | 2000 nM | 1.5 L/kg | < 0.04 nmol/min/mg | 7.8 µM·h | 32 mL/min/kg |  |  |  |  |  |  |  |  | COc1ccc(N2CCOCC2)c2sc(NC(=O)C3(C)CCC(C)(O)CC3)nc12 (stereo not drawn)
